The values below come from ChEMBL document CHEMBL1145087 (J Med Chem, 2003).

As a reminder, the Ki is a dissociation constant, usually derived from enzyme kinetics or from competition with a known ligand. Read a high Ki as lower affinity. As a reminder, the EC50 is the midpoint of the concentration-response curve. Higher therefore signals weaker potency. For orientation: IC50 means the point on the concentration scale where inhibition reaches its midpoint. Low readings indicate greater potency in that assay, high ones weaker potency in that assay.

For assay [1], the target named is T1, Androgen receptor (Homo sapiens, UniProt P10275).
T1 sequence (P10275 whole entry): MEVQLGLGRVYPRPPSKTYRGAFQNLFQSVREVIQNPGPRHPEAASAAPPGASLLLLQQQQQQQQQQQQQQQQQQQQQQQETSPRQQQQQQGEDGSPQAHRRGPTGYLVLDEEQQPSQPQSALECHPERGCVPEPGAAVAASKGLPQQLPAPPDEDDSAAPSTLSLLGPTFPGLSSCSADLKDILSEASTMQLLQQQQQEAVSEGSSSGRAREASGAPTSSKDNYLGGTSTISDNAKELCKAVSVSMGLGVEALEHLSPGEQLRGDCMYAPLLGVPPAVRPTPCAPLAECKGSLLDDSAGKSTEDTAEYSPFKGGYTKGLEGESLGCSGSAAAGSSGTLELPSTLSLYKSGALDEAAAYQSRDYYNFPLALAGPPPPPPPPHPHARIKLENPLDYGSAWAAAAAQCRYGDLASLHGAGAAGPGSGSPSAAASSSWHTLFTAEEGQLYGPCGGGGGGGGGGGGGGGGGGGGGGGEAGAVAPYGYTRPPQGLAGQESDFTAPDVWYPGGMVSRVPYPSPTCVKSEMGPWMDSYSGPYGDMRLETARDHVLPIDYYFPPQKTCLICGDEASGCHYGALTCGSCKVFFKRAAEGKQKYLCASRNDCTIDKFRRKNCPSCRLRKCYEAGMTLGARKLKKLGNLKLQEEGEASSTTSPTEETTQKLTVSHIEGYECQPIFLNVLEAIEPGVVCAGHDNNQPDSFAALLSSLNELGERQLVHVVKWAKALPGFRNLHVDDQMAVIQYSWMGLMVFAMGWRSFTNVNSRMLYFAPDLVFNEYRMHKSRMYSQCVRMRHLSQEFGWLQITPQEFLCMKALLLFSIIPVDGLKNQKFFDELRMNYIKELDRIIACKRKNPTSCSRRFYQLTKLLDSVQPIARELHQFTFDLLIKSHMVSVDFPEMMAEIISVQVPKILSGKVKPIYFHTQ
Kind of assay: biochemical.

Assay [2] is filed under the species Homo sapiens. Briefly: Relative potency for human androgen and progesterone receptors.
The species entered for assay [3] is Homo sapiens. Kind of assay: Relative potency for human mineralocorticoid and progesterone receptors.
Assay [4] deals with T2, Progesterone receptor (Homo sapiens) (UniProt P06401).
T2 sequence (whole entry): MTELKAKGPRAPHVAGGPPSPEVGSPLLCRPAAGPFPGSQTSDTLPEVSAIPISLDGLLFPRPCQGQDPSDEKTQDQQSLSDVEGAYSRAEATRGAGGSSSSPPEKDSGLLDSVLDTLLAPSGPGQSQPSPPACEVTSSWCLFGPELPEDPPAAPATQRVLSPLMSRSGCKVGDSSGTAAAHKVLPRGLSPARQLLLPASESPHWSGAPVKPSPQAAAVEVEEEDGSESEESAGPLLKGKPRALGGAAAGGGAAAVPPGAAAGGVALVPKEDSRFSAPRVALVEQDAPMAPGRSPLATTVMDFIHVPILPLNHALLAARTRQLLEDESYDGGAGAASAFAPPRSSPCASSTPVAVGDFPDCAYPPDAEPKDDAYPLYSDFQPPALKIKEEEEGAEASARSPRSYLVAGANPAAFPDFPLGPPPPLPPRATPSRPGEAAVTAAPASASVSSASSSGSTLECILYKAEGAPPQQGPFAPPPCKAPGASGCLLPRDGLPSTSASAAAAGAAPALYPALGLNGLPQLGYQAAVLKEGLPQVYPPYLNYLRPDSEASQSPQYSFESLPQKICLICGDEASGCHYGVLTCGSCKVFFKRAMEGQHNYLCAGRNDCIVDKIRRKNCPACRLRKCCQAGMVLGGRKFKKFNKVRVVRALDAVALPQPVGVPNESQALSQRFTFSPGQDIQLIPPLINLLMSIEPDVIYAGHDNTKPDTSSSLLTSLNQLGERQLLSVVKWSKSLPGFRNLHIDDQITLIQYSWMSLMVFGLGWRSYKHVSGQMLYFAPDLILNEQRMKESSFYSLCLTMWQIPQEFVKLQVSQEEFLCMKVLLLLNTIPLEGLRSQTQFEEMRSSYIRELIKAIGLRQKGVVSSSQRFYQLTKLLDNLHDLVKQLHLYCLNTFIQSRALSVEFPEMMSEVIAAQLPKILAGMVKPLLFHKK
Briefly: Percent agonistic effect towards human progesterone receptor in CV-1 cells. Format: functional, cell-based.

The target of assay [5] is T3, Progesterone receptor (Homo sapiens, UniProt P06401).
T3 sequence (P06401 whole entry): T2 sequence (whole entry)
Briefly: Agonistic activity against human progesterone receptor in CV-1 cells. In kind it is functional, cell-based.

The target of assay [6] is T1, Androgen receptor.
The target in assay [7] is T3, Progesterone receptor. Briefly: Binding affinity towards human progesterone receptor A isoform using progesterone as radioligand.
The target in assay [8] is T4, Glucocorticoid receptor (Homo sapiens, UniProt P04150).
T4 sequence (P04150 whole entry): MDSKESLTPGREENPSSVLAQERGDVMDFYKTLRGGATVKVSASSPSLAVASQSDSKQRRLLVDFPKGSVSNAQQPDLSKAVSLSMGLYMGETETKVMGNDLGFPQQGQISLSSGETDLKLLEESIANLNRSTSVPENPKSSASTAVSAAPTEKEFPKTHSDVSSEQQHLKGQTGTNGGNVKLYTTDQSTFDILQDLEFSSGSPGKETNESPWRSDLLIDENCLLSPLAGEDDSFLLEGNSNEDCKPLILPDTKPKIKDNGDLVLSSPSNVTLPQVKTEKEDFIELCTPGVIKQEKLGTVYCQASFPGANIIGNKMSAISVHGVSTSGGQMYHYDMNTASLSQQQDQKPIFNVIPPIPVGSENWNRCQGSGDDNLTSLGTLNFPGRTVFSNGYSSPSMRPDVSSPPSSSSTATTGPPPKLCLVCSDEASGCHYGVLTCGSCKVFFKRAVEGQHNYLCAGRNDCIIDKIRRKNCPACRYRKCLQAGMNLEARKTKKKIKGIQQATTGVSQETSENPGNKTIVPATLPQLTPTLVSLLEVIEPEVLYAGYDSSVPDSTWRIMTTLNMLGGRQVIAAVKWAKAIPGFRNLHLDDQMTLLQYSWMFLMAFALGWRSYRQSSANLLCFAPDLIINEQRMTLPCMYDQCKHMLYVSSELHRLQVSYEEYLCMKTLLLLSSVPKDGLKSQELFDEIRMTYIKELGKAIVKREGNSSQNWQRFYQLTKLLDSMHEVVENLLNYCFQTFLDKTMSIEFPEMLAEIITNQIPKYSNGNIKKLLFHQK
Kind of assay: Inhibition of Dexamethasone binding to human glucocorticoid receptor expressed in baculovirus […] cells.

The species named for assay [9] is Homo sapiens. Briefly: Relative potency for human estrogen and progesterone receptors.
Assay [10] concerns the target T4, Glucocorticoid receptor.
For assay [11], the target named is T3, Progesterone receptor. Briefly: Agonistic activity against human progesterone receptor in T47D breast cancer cells. In kind it is functional, cell-based.
Assay [12] is filed under the species Homo sapiens. Kind of assay: Relative potency for human glucocorticoid and progesterone receptors.
In assay [13] the target is T2, Progesterone receptor (Homo sapiens). Briefly: Percent agonistic effect towards human progesterone receptor in T47D breast cancer cells. Format: functional, cell-based.
In assay [14] the target is T5, Estrogen receptor (Homo sapiens, UniProt Q92731+P03372).
For assay [15], the target named is T5, Estrogen receptor. Briefly: Antagonistic efficacy against human estrogen receptor. Format: functional. A digest of the protocol: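 Cotransfection LUC reporter assay for hER. Antagonist efficacy is the % maximal inhibition of a standard agonist (estradiol is the reference agonist for hER) applied at its EC50.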

Regarding `CC1=CC(C)(C)Nc2ccc3c(c21)/C(=C/c1ccccc1N(C)C)Oc1ccc(F)cc1-3`, the values for the Ki at Androgen receptor [1], on Progesterone receptor [7] and at Glucocorticoid receptor [8] were 819 nM, 1.2 nM and 493 nM, respectively. For the same molecule, the Ratio is 556 in the assay filed under Homo sapiens [2], greater than 1000 in the assay filed under Homo sapiens [3], greater than 1000 in the assay filed under Homo sapiens [9] and 119 in the assay filed under Homo sapiens [12]. Also, the figures for the Efficacy in assay [4] and in assay [13] were 172% and 59%, respectively. Further, the EC50 at Progesterone receptor [5] is 2.7 nM; at Progesterone receptor [11], 26 nM. For the same molecule, the values for the IC50 at Androgen receptor [6] and at Glucocorticoid receptor [10] were 1500 nM and 320 nM, respectively.
For the molecule `COc1ccccc1/C=C1\Oc2ccc(F)cc2-c2ccc3c(c21)C(C)=CC(C)(C)N3`, the Ki on Androgen receptor [1] stood at 439 nM; at Progesterone receptor [7], 3.8 nM; on Glucocorticoid receptor [8] it was 277 nM. In addition, the Ratio was greater than 1000 in the assay filed under Homo sapiens [2], greater than 1000 in the assay filed under Homo sapiens [3], greater than 1000 in the assay listed under Homo sapiens [9] and 97 in the assay filed under Homo sapiens [12]. Further, the Efficacy in [4] amounted to 154%; on Estrogen receptor [15] it was 34%; in assay [13], 40%. The values for the IC50 against Estrogen receptor [14] and against Glucocorticoid receptor [10] were 1885 nM and 90 nM, respectively. In addition, the midpoint of the response at Progesterone receptor [11], the EC50, lay at 8 nM.
On to `CC1=CC(C)(C)Nc2ccc3c(c21)/C(=C/c1ccco1)Oc1ccc(F)cc1-3`, for which the Ki was greater than 1000 nM on Androgen receptor [1], 4.7 nM on Progesterone receptor [7] and 140 nM on Glucocorticoid receptor [8]. The Ratio in the assay filed under Homo sapiens [2] is 152; in the assay listed under Homo sapiens [3] it was greater than 1000; in the assay filed under Homo sapiens [9], 749; in the assay filed under Homo sapiens [12], 64. In addition, the Efficacy worked out at 138% in [4], 51% on Estrogen receptor [15] and 64% in assay [13]. Besides, the EC50 at Progesterone receptor [5] was found to be 1.7 nM; on Progesterone receptor [11], 21 nM. For the same molecule, the values for the IC50 against Estrogen receptor [14], on Androgen receptor [6] and on Glucocorticoid receptor [10] were 1273 nM, 258 nM and 109 nM, respectively.
